37 compounds from the M2OR odorant receptor database can be followed below.

The assay addresses T1, OR8D1 (Homo sapiens) (UniProt Q8WZ84).
T1 sequence (whole entry): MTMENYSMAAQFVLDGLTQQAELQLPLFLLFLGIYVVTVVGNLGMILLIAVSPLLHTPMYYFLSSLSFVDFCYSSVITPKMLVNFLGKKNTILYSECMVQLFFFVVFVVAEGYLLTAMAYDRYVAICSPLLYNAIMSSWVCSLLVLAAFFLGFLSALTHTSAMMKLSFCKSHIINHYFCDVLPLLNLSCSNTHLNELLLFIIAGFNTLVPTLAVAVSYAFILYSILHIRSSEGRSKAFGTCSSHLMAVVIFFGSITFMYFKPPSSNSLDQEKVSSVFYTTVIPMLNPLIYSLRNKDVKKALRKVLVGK
The settings on record: stereoisomer not certain. In a few lines: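 Values were gathered from published papers (main text and supplementary material), with extra details requested from the original authors when needed, and checked for typos and inconsistencies. Each receptor–molecule pair is called responsive (active) if the original authors judged the measured signal statistically different from baseline, and non-responsive (inactive) otherwise. Assay methods varied by source, often transient mammalian cell-line luciferase assays. Recorded details include cell line, G-protein, co-transfected protein and tags.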
Take `CCOC(=O)C1CCCCC1`: the “odorant receptor agonist call” value was “inactive”.
As for `CCCCCc1ccccn1`, the entry is “inactive”; as for `SCCc1ccccc1`, “inactive”; as for `C=Cc1ccc(O)c(OC)c1`, “inactive”.
As for `COc1cccc(OC)c1O`, the entry is “inactive”; as for `CCCCCC(=O)OCC`, “inactive”.
Turning to `C=CC(=O)CC`, the “odorant receptor agonist call” value is “inactive”.
Next, `OCC=Cc1ccccc1`: “inactive”.
Next, `CCCCCC=CC=O`: “inactive”; `CCCCCCCC(=O)[O-].[H+]`: “inactive”.
As for `CCCCCCCC(=O)OCC`, the entry is “inactive”; as for `CC=Cc1ccc(OC)cc1`, “inactive”.
In the case of `CCOC(C)OCC`, the “odorant receptor agonist call” value is “inactive”.
Next, `CC(C)=CCCC(C)=CCO`: “inactive”; `CCCC(O)CC(=O)OCC` (configuration not stated): “inactive”; `CCCC1CCCC(=O)O1` (configuration not stated): “inactive”.
Next, `COc1nccnc1CC(C)C`: “inactive”; `CCC(=O)O`: “inactive”; `C=C1CCC2(C(C)C)CC12` (configuration not stated): “inactive”.
Next, `CCC(=O)C(C)S` (configuration not stated): “inactive”.
On to `CCCCCCCC1CCC(=O)O1` (configuration not stated), for which the “odorant receptor agonist call” value is “inactive”.
Next, `CSSc1ccoc1C`: “inactive”; `CC=CC(=O)C1=C(C)CCCC1(C)C`: “inactive”; `CCOC(=O)CCC(C)C`: “inactive”.
As for `CCC=CCCC=CC=O`, the “odorant receptor agonist call” value was “inactive”.
As for `C=C1CCC2CC1C2(C)C` (configuration not stated), the entry is “inactive”; as for `Cc1c[nH]c2ccccc12`, “inactive”.
As for `CCCCC(=O)O`, the entry is “inactive”; as for `CCCCC(CC)CCC(=O)O` (configuration not stated), “inactive”.
As for `CCCSSSC`, the entry is “inactive”; as for `CCCSSSCCC`, “inactive”.
On to `CC1=CCC2CC1C2(C)C` (configuration not stated), for which the “odorant receptor agonist call” value is “inactive”.
As for `CCOC(=O)CC(C)C`, the entry is “inactive”; as for `COc1ccc2ccc(=O)oc2c1`, “inactive”.
As for `CCCCCCCCCC(=O)[O-].[H+]`, the entry is “inactive”.
As for `CCCC(=O)OC`, the entry is “inactive”; as for `CCCCCCCC(C)=O`, “inactive”.
